Molecules are shown by their SMILES. The campaign covered roughly 330,000 compounds. About 1,100 (0.33%) were called active.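 The calls were made as follows: active = at 10 µM dose, activation of 40% or more, normalized to positive control; inactive = the rest.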 The full list was thinned out, with actives kept by preference.

The nature of the test: PERK-eIF2a-CHOP pathway stimulators – cell-based, CHO-CHOP luciferase reporter, luminescence, uHTS, primary screen (AID 449763).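 Also: 100% = tunicamycin at 10 µg/mL and 0% = DMSO alone.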 The note with it: UPR activation, at 10 µM, active compounds read high, percent of tunicamycin response over DMSO baseline. A digest of the protocol: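 System: CHO CHOP reporter cells. Amount: 500 cells per well. Buffer or medium: F12 medium, 10% FBS. Compound dosing: one dose, 10 µM in 0.5% DMSO. Incubation: 6 h compound exposure at 37 °C after overnight seeding. Technique: Steady-Glo luciferase luminescence. Benchmarks: tunicamycin and DMSO controls.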
(Reporter assays use an easily measured gene product as a stand-in for the process of interest.)
With `COc1cccc(-c2nc3ccc(N4CCN(C)CC4)cc3[nH]2)c1`, the activation was -6.37% (inactive).

With `O=C1NC(=O)N(CCc2ccc(F)cc2)C(=O)/C1=C/C=C/c1ccccc1`, the activation was 75.4% (active). Consider `O=C1NC(=O)N(Cc2ccco2)C(=O)/C1=C\c1ccc(-c2ccc(F)cc2)o1`, for which the activation is 0.772% (inactive). Consider `O=C(O)COc1ccccc1/C=C1\C(=O)NC(=O)N(CCC2=CCCCC2)C1=O`, for which the activation is -0.189% (inactive). With `Cc1cc(N2C(=O)C3CCCN3C2c2ccc(Cl)c(Cl)c2)no1` (stereo not given), the activation was -0.781% (inactive).

The record behind these values is PubChem BioAssay AID449763 (Sanford-Burnham Center for Chemical Genomics, 2010).
